# In ChEMBL document CHEMBL1152483, “To determine the cytotoxicity of chlorambucil and one of its nitro-derivatives, conjugated to prasterone and pregnenolone, towards eight human cancer cell-lines” (Eur J Med Chem, 2009):
# The source made the active and inactive calls. The calls are words filed in the database; no cut-off is given here.
# Test system: MDA-MB-468
# Assay: Cytotoxicity against human MDA-MB-468 cells […] after 5 days by MTT assay
# Format: functional, cell-based
# Details: MDA-MB-468, 120 h
# How it was run: (§1)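 Cells are grown in RPMI with 2 mM L-glutamine and 10% FBS and seeded at 400–1000 per well. They get doubling dilutions of drug, each dose in triplicate, for five days at 37 °C, 5% CO2, humidified. MTT at 3 mg/ml is added for 3 h, and formazan is dissolved in DMSO and read at 540 nm minus 620 nm. % growth inhibition is taken against control wells and IC50 calculated.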
row,Structure (SMILES),IC50
1,O=C(O)CCCc1ccc(N(CCCl)CCCl)c([N+](=O)[O-])c1,1.16 µM

# Test system: MCF7
# Assay: Cytotoxicity against human MCF7 cells expressing estrogen and progesterone receptor after 5 days by MTT assay
# Format: functional, cell-based
# Details: MCF7, 120 h
# How it was run: as §1
row,Structure (SMILES),IC50
1,O=C(O)CCCc1ccc(N(CCCl)CCCl)c([N+](=O)[O-])c1,23 µM

# Test system: WiDr
# Assay: Cytotoxicity against human WiDr cells at < 100 uM after 5 days by MTT assay
# Format: functional, cell-based
# Details: not given
# How it was run: as §1
row,Structure (SMILES),Activity
1,C[C@]12CC[C@H](O)CC1=CC[C@@H]1[C@@H]2CC[C@]2(C)C(=O)CC[C@@H]12,inactive
2,CC(=O)[C@H]1CC[C@H]2[C@@H]3CC=C4C[C@@H](O)CC[C@]4(C)[C@H]3CC[C@]12C,inactive

# Test system: MDA-MB-468
# Assay: Cytotoxicity against human MDA-MB-468 cells […] at < 100 uM after 5 days by MTT assay
# Format: functional, cell-based
# Details: not given
# How it was run: as §1
row,Structure (SMILES),Activity
1,C[C@]12CC[C@H](O)CC1=CC[C@@H]1[C@@H]2CC[C@]2(C)C(=O)CC[C@@H]12,inactive
2,CC(=O)[C@H]1CC[C@H]2[C@@H]3CC=C4C[C@@H](O)CC[C@]4(C)[C@H]3CC[C@]12C,inactive

# Test system: Daoy
# Assay: Cytotoxicity against human DaOY cells at < 100 uM after 5 days by MTT assay
# Format: functional, cell-based
# Details: not given
# How it was run: as §1
row,Structure (SMILES),Activity
1,C[C@]12CC[C@H](O)CC1=CC[C@@H]1[C@@H]2CC[C@]2(C)C(=O)CC[C@@H]12,inactive
2,CC(=O)[C@H]1CC[C@H]2[C@@H]3CC=C4C[C@@H](O)CC[C@]4(C)[C@H]3CC[C@]12C,inactive

# Test system: MCF7
# Assay: Cytotoxicity against human MCF7 cells expressing estrogen and progesterone receptor at < 100 uM after 5 days by MTT assay
# Format: functional, cell-based
# Details: not given
# How it was run: as §1
row,Structure (SMILES),Activity
1,C[C@]12CC[C@H](O)CC1=CC[C@@H]1[C@@H]2CC[C@]2(C)C(=O)CC[C@@H]12,inactive
2,CC(=O)[C@H]1CC[C@H]2[C@@H]3CC=C4C[C@@H](O)CC[C@]4(C)[C@H]3CC[C@]12C,inactive

# Test system: not listed separately
# Assay: Cytotoxicity against human OVCA3 cells after 5 days by MTT assay
# Format: functional, cell-based
# Details: OVCA3, 120 h
# How it was run: as §1
row,Structure (SMILES),IC50
1,O=C(O)CCCc1ccc(N(CCCl)CCCl)c([N+](=O)[O-])c1,15.6 µM

# Test system: MDA-MB-468
# Assay: Cytotoxicity against human MDA-MB-468 cells transfected with NAD(P)H: quinone oxidoreductase NQO1 after 5 days by MTT assay
# Format: functional, cell-based
# Details: MDA-MB-468, 120 h
# How it was run: as §1
row,Structure (SMILES),IC50
1,O=C(O)CCCc1ccc(N(CCCl)CCCl)c([N+](=O)[O-])c1,3.75 µM

# Test system: not listed separately
# Assay: Alkylating activity in 0.2 M acetate buffer of pH 5.6 at 0.1 to 1 mM after 4 hrs by spectrophotometry relative to chlorambucil
# Format: physicochemical
# Details: pH 5.6, 4 h, 1000 µM
# How it was run: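 Each compound at 0.1–1.0 mM in 50% (v/v) acetone/ethanol is added to 0.2 M acetate buffer pH 5.6 with 5% (w/v) p-nitrobenzyl pyridine in acetone and incubated 4 h at 37 °C. Colour is then developed with 25% (v/v) 3-amino-1-propanol in tert-butanol and absorbance read at 560 nm.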
row,Structure (SMILES),Activity
1,O=C(O)CCCc1ccc(N(CCCl)CCCl)c([N+](=O)[O-])c1,38%

# Test system: Daoy
# Assay: Cytotoxicity against human DaOY cells after 5 days by MTT assay
# Format: functional, cell-based
# Details: 120 h
# How it was run: as §1
row,Structure (SMILES),IC50
1,O=C(O)CCCc1ccc(N(CCCl)CCCl)c([N+](=O)[O-])c1,5.3 µM

# Test system: NCI-H460
# Assay: Cytotoxicity against human H460 cells at < 100 uM after 5 days by MTT assay
# Format: functional, cell-based
# Details: not given
# How it was run: as §1
row,Structure (SMILES),Activity
1,C[C@]12CC[C@H](O)CC1=CC[C@@H]1[C@@H]2CC[C@]2(C)C(=O)CC[C@@H]12,inactive
2,CC(=O)[C@H]1CC[C@H]2[C@@H]3CC=C4C[C@@H](O)CC[C@]4(C)[C@H]3CC[C@]12C,inactive

# Test system: A-375
# Assay: Cytotoxicity against human A375 cells at < 100 uM after 5 days by MTT assay
# Format: functional, cell-based
# Details: not given
# How it was run: as §1
row,Structure (SMILES),Activity
1,C[C@]12CC[C@H](O)CC1=CC[C@@H]1[C@@H]2CC[C@]2(C)C(=O)CC[C@@H]12,inactive
2,CC(=O)[C@H]1CC[C@H]2[C@@H]3CC=C4C[C@@H](O)CC[C@]4(C)[C@H]3CC[C@]12C,inactive

# Test system: NCI-H460
# Assay: Cytotoxicity against human H460 cells after 5 days by MTT assay
# Format: functional, cell-based
# Details: NCI-H460, 120 h
# How it was run: as §1
row,Structure (SMILES),IC50
1,O=C(O)CCCc1ccc(N(CCCl)CCCl)c([N+](=O)[O-])c1,9.53 µM

# Test system: WiDr
# Assay: Cytotoxicity against human WiDr cells after 5 days by MTT assay
# Format: functional, cell-based
# Details: 120 h
# How it was run: as §1
row,Structure (SMILES),IC50
1,O=C(O)CCCc1ccc(N(CCCl)CCCl)c([N+](=O)[O-])c1,13 µM

# Test system: OVCA3
# Assay: Cytotoxicity against human OVCA3 cells at < 100 uM after 5 days by MTT assay
# Format: functional, cell-based
# Details: not given
# How it was run: as §1
row,Structure (SMILES),Activity
1,C[C@]12CC[C@H](O)CC1=CC[C@@H]1[C@@H]2CC[C@]2(C)C(=O)CC[C@@H]12,inactive
2,CC(=O)[C@H]1CC[C@H]2[C@@H]3CC=C4C[C@@H](O)CC[C@]4(C)[C@H]3CC[C@]12C,inactive

# Test system: A-375
# Assay: Cytotoxicity against human A375 cells after 5 days by MTT assay
# Format: functional, cell-based
# Details: A-375, 120 h
# How it was run: as §1
row,Structure (SMILES),IC50
1,O=C(O)CCCc1ccc(N(CCCl)CCCl)c([N+](=O)[O-])c1,9.46 µM

# Test system: not listed separately
# Assay: Partition coefficient, log P after 1 hr by UV spectroscopy
# Format: physicochemical
# Details: octanol/water
# How it was run: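 Compound is shaken in n-octanol/water for 1 h at 20 °C, then spun 10 min at 3600 g and the phases separated. Original and shaken solutions are diluted to 0.8 mg% and compared by UV spectroscopy at 200–400 nm. Log P is calculated by the Leo method.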
row,Structure (SMILES),logP at 1 h
1,O=C(O)CCCc1ccc(N(CCCl)CCCl)c([N+](=O)[O-])c1,3.7

# Test system: MDA-MB-468
# Assay: Cytotoxicity against human MDA-MB-468 cells transfected with NAD(P)H: quinone oxidoreductase NQO1 at < 100 uM after 5 days by MTT assay
# Format: functional, cell-based
# Details: not given
# How it was run: as §1
row,Structure (SMILES),Activity
1,C[C@]12CC[C@H](O)CC1=CC[C@@H]1[C@@H]2CC[C@]2(C)C(=O)CC[C@@H]12,inactive
2,CC(=O)[C@H]1CC[C@H]2[C@@H]3CC=C4C[C@@H](O)CC[C@]4(C)[C@H]3CC[C@]12C,inactive
